High-throughput results: PubChem BioAssay, The Scripps Research Institute Molecular Screening Center
NPY-Y1 antag: blocks the human neuropeptide Y Y1 receptor | P25929 | HEK293-CNG Y1 cells, membrane potential fluorescence; NPY at EC95, then isoproterenol | inhibition, % at 3.6 µM | 200,000 tested, 1% active | AID 1040;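 active = inhibition above the campaign mean inhibition of all tested compounds plus 3 SD, cut at about 20% in these data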;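 also: 0% = DMSO wells given NPY plus isoproterenol and 100% = isoproterenol alone without NPY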
Target sequence (P25929 whole entry, looked up): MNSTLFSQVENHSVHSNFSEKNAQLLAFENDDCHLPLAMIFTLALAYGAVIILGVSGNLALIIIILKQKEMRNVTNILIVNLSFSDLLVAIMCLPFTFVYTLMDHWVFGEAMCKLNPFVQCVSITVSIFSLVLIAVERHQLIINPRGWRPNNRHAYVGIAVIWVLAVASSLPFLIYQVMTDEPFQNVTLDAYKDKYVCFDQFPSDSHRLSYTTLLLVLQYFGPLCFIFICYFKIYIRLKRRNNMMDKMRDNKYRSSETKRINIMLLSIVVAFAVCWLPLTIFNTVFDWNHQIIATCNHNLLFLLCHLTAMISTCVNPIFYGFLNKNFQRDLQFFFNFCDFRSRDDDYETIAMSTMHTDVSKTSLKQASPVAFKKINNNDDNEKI
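Material: HEK293 Y1/CNG channel cell line | Also added: NPY (25 nM), isoproterenol (1 µM), Ro 20-1724 (25 µM) | Compound: One concentration, 3.6 µM, in 0.4% DMSO | Schedule: 3 h dye uptake, 1 h room-temperature compound, 45 min post-isoproterenol | Signal: Membrane-potential fluorescent dye readout | Read-out: % inhibition of NPY effect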
NPY1 pot ag: human NPY-Y1 potentiation or agonism, primary screen; NPY-Y1 expressing cells, potentiator/agonist activation; activation, % at 3.6 µM; 220,000 tested, 0.37% active; P25929; AID 1304; in the data active = activation above about 33%, passing the limit was not always enough;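 also: cells stimulated with NPY at EC10 then isoproterenol at EC100; 0% = low agonist plus stimulus and 100% = saturating agonist plus stimulus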
NPY2 pot ag: potentiators or agonists of human neuropeptide Y receptor Y2; cells expressing NPY-Y2, potentiator/agonist read-out; activation, % at 3.6 µM; 220,000 tested, 0.45% active; P49146; in the data active = activation above about 27%;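 also: cells stimulated with NPY near EC25 plus isoproterenol at EC100; 0% = vehicle plus submaximal agonist and 100% = vehicle plus saturating agonist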
NPY-Y2 antag: antagonists of human neuropeptide Y receptor Y2; P49146; NPY-Y2 expressing cells, antagonist mode; inhibition, % at 2.7 µM; 140,000 tested, 0.99% active; AID 793;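 also: 0% = vehicle with agonist challenge and 100% = reference antagonist with challenge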
NPY-Y1 ant conf: human NPY-Y1 antagonism, confirmation; AID 1254; HEK293-CNG NPY-Y1, membrane potential fluorescence, cAMP; NPY challenge against isoproterenol-raised cAMP; 1,200 tested, 21% active; inhibition, % at 3.6 µM; shares compounds with NPY-Y1 antag; in the data active = inhibition above about 20%;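 also: 0% = vehicle with agonist plus stimulus and 100% = stimulus alone without agonist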
NPY-Y2 antag ct: antagonizes human NPY-Y2, counter-screen to NPY-Y1 antagonists. shares compounds with NPY-Y1 antag. HEK293 NPY-Y2 CNG membrane potential fluorescence, antagonism; cells given NPY, then isoproterenol. inhibition, % at 3.6 µM. 1,200 tested, 28% active. AID 1255;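 also: 0% = DMSO with agonist challenge and 100% = reference antagonist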
* hit, by the source's call; / = no result shown. This is a sample that favours compounds with a hit; in the whole collection about 1.8% have one here. Rule as the data show it, unless noted: active = inhibition above about 17%; inactive = the rest.

SMILES	NPY-Y1 antag	NPY1 pot ag	NPY2 pot ag	NPY-Y2 antag	NPY-Y1 ant conf	NPY-Y2 antag ct
Cc1cc(C(=O)OCCN2C(=O)c3ccccc3C2=O)c2ccccc2n1	24*	1	-4	5	1	5
CC(=O)Oc1c(-c2ccco2)oc2ccccc2c1=O	4	0	3	/	/	/
Fc1ccc2nc(C3CCCCN3Cc3nc(CC4CC4)no3)[nH]c2c1 (stereo not given)	39*	-15	-6	/	9	11
C=CCN1CCN(C(CCC)c2nnnn2Cc2ccco2)CC1 (stereo not given)	1	-7	-4	/	/	/
CC(C)(C)c1ccc(OCCCNCc2ccccc2)cc1	7	-12	-3	5	/	/
O=C(COC(=O)/C=C/c1ccccc1)Nc1ccccc1Br	4	-30	-10	12	/	/
CCC(=O)N(CCC(Cc1ccccc1)c1ccc2c(c1)OCO2)Cc1ccccc1F (stereo not given)	47*	-18	-7	16	19	12
COc1ccc2c(c1)c(C(O)CN1CCN(Cc3ccc4c(c3)OCO4)CC1)c(C)n2C (stereo not given)	6	-11	15	9	/	/
Cc1oc(-c2ccc(Cl)cc2)nc1CN1CCC(C(=O)NCCCN2CCOCC2)CC1	23*	-38	3	7	4	8
O=C(NN(C(=O)c1ccccc1)c1ccccc1)c1ccccc1	/	0	-5	/	/	/
O=C(Nc1cccc(Cl)c1)OCc1cn(-c2ccc(Cl)cc2)nn1	20*	0	3	7	8	12
CC1CCCN(Cc2cccc(Oc3ccccc3)c2)C1 (stereo not given)	25*	-13	-10	13	10	10
CN1\C(=C/C=C/C=C/C=[N+](C)C)C(C)(C)c2ccccc21	151*	3	-8	/	195*	145*
COc1ccc(N(C)S(=O)(=O)c2cccc(C(=O)NC3CCCCC3C)c2)cc1 (stereo not given)	24*	33	-7	/	15	11
O=[N+]([O-])c1ccc(O)c(/C=N/NC2=NS(=O)(=O)c3ccccc32)c1	35*	-10	-13	/	0	2
Cc1c(C=O)c(=O)n(-c2ccccc2)n1-c1ccccc1	-2	6	6	2	/	/
O=C(NCc1cccs1)C1CC(c2ccc(Cl)c(Cl)c2)=NO1 (stereo not given)	24*	-18	-35	/	18	29*
O=C(NCCN1CCOCC1)c1cc(-c2ccco2)on1	21*	4	5	6	-1	0
O=C(O)C1C2CC3C(OC(=O)C31)C2Cl (stereo not given)	-6	-10	-5	1	/	/
CC(C)[C@H](NC(=O)c1ccco1)C(=O)OCC(=O)NC12CC3CC(CC(C3)C1)C2	7	-12	3	/	/	/
CCN(CC)CCn1c(=N)n(CC(O)COc2cccc(C)c2)c2ccccc21 (stereo not given)	55*	-48	-28	/	44*	41*
Cc1[nH]c2ccccc2c1C(=O)CSc1n[nH]c(N)n1	3	-5	4	/	/	/
O=C(O)C1CCC(Cn2c(SCc3cc(=O)n4cc(Br)ccc4n3)nc3ccsc3c2=O)CC1 (stereo not given)	26*	-26	-37	/	80*	87*
Cc1c(C)n(Cc2ccccc2)c2ccc(C(=O)OCCCN(C)C)cc12	22*	-5	-14	/	29*	37*
O=C(O)c1ccc(N(c2ccccc2)c2ccccc2)cc1	27*	-40	-37	14	21*	16
SMILES	NPY-Y1 antag	NPY1 pot ag	NPY2 pot ag	NPY-Y2 antag	NPY-Y1 ant conf	NPY-Y2 antag ct
CCOC(=O)N1CCN(C(=O)CSCC(=O)Nc2nc(-c3ccc(OC)cc3)cs2)CC1	5	-9	-1	0	/	/
CCn1c(O)c(N=NC(=S)NCC2CCCO2)c2ccccc21 (stereo not given)	1	-10	-7	/	/	/
COc1ccc([N+](=O)[O-])cc1C(=O)Nc1ccc(OCC(=O)N2CCOCC2)cc1	0	-21	6	2	/	/
Cc1ccc(NC(=O)CCC(=O)c2cccs2)c(O)c1	/	8	0	/	/	/
CC(C)(C)n1nnnc1C(c1cccs1)N(Cc1ccccc1)Cc1cccnc1 (stereo not given)	26*	-11	-22	3	9	3
CC(C)(C)c1ccc(/C=C/C(=O)N2CCc3ccccc3C2)cc1	8	-47	-36	10	/	/
